Values after ≈ are worked out from the molar mass of the structure shown.
Key:
[1] = biological target: DNA gyrase subunit B (Mycobacterium smegmatis (strain ATCC 700084 / mc(2)155), UniProt A0QNE0); assay: Inhibition of Mycobacterium smegmatis MC2 DNA gyrase GyrB ATPase supercoiling activity; parameters: species or system Mycolicibacterium smegmatis
How it was run: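 Gyrase purified from M. smegmatis MC2 cells; compounds in DMSO pre-incubated with enzyme, then 400 ng relaxed pUC18 added in 35 mM Tris-HCl pH 7.5, 5 mM MgCl2, 25 mM K glutamate, 2 mM spermidine, 2 mM ATP, BSA, tRNA, 5% glycerol; 30 min; heat-stopped 65 °C 15 min; agarose gel, ethidium bromide staining; ciprofloxacin 10 µg/ml and 5% DMSO controls.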

Mus musculus [2] = assay: (§1) Phototoxicity in Swiss albino mouse assessed as erythema incidence at 140 mg/kg, po after 48 hrs of irradiation; type: organism-based; parameters: dose 140 mg/kg, route oral; settings: in vivo
How it was run: (§2)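 Female Swiss albino mice (~2 months, 20-25 g), fasted ≥18 h, single 140 mg/kg oral gavage dose; groups of 6 (compound, lomefloxacin HCl 140 mg/kg, 0.5% carboxymethylcellulose vehicle 10 ml/kg); UV irradiation 4 h (~18 J/cm²) right after dosing; both ears scored for erythema, oedema, thickness pre-dose, at end of irradiation, and ~24-96 h; thickness given as mean of both ears ± SEM.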

Mus musculus [3] = assay: Phototoxicity in Swiss albino mouse assessed as ear thickness at 140 mg/kg, po after 24 hrs of irradiation; type: organism-based; parameters: dose 140 mg/kg, route oral; settings: in vivo; how it was run: as §2
Mus musculus [4] = assay: Phototoxicity in Swiss albino mouse assessed as erythema incidence at 140 mg/kg, po after 96 hrs of irradiation; type: organism-based; parameters: dose 140 mg/kg, route oral; settings: in vivo; how it was run: as §2
Mus musculus [5] = assay: Phototoxicity in Swiss albino mouse assessed as ear thickness at 140 mg/kg, po after 96 hrs of irradiation; type: organism-based; parameters: dose 140 mg/kg, route oral; settings: in vivo; how it was run: as §2
Mus musculus [6] = assay: Phototoxicity in Swiss albino mouse assessed as ear thickness at 140 mg/kg, po after 4 hrs of irradiation; type: organism-based; parameters: dose 140 mg/kg, route oral; settings: in vivo; how it was run: as §2
[7] = Selectivity index, ratio of IC50 for monkey Vero cells to MIC for Mycobacterium tuberculosis H37Rv; type: functional
[8] = test system: Mycolicibacterium smegmatis; assay: Antimycobacterial activity against Mycobacterium smegmatis MC2 by agar dilution method; type: functional
How it was run: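 Agar dilution in Middlebrook 7H11 agar with OADC, run along NCCLS-recommended lines; M. smegmatis ATCC 14468 (MC2); MIC determined in duplicate.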

Mus musculus [9] = assay: as §1; type: organism-based; parameters: dose 140 mg/kg, route oral; settings: in vivo; how it was run: as §2; remark: listed apart in the source
[10] = test system: Mycobacterium tuberculosis; assay: Antimycobacterial activity against Mycobacterium tuberculosis ATCC 35801 infected in CD1 mouse assessed as bacterial load in spleen at 50 mg/kg, ip after 10 days; type: functional; settings: route intraperitoneal
How it was run: (§3)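 Female CD-1 mice, 6 weeks old, six per group, infected IV via caudal vein with ~10⁷ viable organisms. Intraperitoneal treatment started 10 days after inoculation and ran 10 days. At 35 days post-infection, spleens and right lungs were homogenised and serially 10-fold diluted onto 7H10 agar, incubated 4 weeks at 37 °C in ambient air. CFU compared with vehicle-treated controls.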

Vero = assay: Cytotoxicity against african green monkey Vero cells after 72 hrs by MTT assay; type: cell-based; settings: Chlorocebus sabaeus
How it was run: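 Mammalian Vero cells exposed to compounds at 62.5 µg/ml for 72 h; viability read by cellular conversion of MTT to formazan (Cell Titer 96 non-radioactive proliferation assay).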

Mus musculus [11] = assay: Phototoxicity in Swiss albino mouse assessed as erythema incidence at 140 mg/kg, po after 24 hrs of irradiation; type: organism-based; parameters: dose 140 mg/kg, route oral; settings: in vivo; how it was run: as §2
Mus musculus [12] = assay: Phototoxicity in Swiss albino mouse assessed as ear thickness at 140 mg/kg, po after 72 hrs of irradiation; type: organism-based; parameters: dose 140 mg/kg, route oral; settings: in vivo; how it was run: as §2
Mus musculus [13] = assay: Phototoxicity in Swiss albino mouse assessed as erythema incidence at 140 mg/kg, po after 4 hrs of irradiation; type: organism-based; parameters: dose 140 mg/kg, route oral; settings: in vivo; how it was run: as §2
[14] = test system: Mycobacterium tuberculosis; assay: Antimycobacterial activity against Mycobacterium tuberculosis H37Rv by agar dilution method; type: functional
How it was run: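 Agar dilution MIC on Middlebrook 7H11 agar with OADC, following the NCCLS-recommended approach, run in duplicate. The MDR clinical isolate was resistant to isoniazid, rifampicin, ethambutol and ofloxacin.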

Mus musculus [15] = assay: Phototoxicity in Swiss albino mouse assessed as ear thickness at 140 mg/kg, po after 48 hrs of irradiation; type: organism-based; parameters: dose 140 mg/kg, route oral; settings: in vivo; how it was run: as §2
[16] = test system: Mycobacterium tuberculosis; assay: Antimycobacterial activity against Mycobacterium tuberculosis ATCC 35801 infected in CD1 mouse assessed as bacterial load in lungs at 50 mg/kg, ip after 10 days; type: functional; settings: route intraperitoneal; how it was run: as §3

Sequence of DNA gyrase subunit B (Mycobacterium smegmatis (strain ATCC 700084 / mc(2)155), UniProt A0QNE0) (A0QNE0 whole entry): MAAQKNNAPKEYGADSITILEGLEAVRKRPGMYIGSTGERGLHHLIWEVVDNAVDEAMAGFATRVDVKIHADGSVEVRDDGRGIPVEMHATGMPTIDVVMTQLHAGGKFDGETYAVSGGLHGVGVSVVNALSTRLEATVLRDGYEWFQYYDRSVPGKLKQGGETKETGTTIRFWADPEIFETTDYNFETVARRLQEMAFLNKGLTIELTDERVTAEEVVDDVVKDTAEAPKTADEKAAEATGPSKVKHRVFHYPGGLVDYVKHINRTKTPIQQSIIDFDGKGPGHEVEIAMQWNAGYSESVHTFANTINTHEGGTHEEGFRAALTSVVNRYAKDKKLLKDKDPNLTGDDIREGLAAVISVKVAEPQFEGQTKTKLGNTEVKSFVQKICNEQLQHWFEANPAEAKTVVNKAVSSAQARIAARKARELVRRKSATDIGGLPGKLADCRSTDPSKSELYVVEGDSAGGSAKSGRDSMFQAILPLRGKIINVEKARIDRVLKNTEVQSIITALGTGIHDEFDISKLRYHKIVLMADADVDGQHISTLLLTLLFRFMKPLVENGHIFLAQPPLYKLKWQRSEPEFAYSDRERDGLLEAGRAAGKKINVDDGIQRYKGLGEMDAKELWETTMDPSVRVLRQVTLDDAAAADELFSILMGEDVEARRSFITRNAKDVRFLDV

For COc1ccc(CC2C3=C(CCCC3)CCN2c2c(F)c([N+](=O)[O-])c3c(=O)c(C(=O)O)cn(C4CC4)c3c2OC)cc1 (configuration not stated), which IC50 [1] is on record?
Its IC50 is 51.9 µM.

And the Activity (Mus musculus [2])?
The Activity was “Non-toxic”.

What about the Activity (Mus musculus [3]) of the same molecule?
The Activity was 0.32 mm.

And the Activity (Mus musculus [4])?
Its Activity is “Non-toxic”.

And the Activity (Mus musculus [5])?
Its Activity is 0.32 mm.

What about the Activity (Mus musculus [6]) of the same molecule?
Its Activity is 0.33 mm.

What about the Selectivity index [7] of the same molecule?
The Selectivity index was 676.31.

What about the MIC [8] of the same molecule?
Its MIC is 0.68 µM (≈ 0.393 µg/mL).

What about the Activity (Mus musculus [9]) of the same molecule?
Its Activity is “Non-toxic”.

What about the Activity [10] of the same molecule?
Its Activity is 6.1.

What about the IC50 (Vero) of the same molecule?
Its IC50 is 108 µM.

What about the Activity (Mus musculus [11]) of the same molecule?
Its Activity is “Non-toxic”.

What about the Activity (Mus musculus [12]) of the same molecule?
The Activity was 0.33 mm.

What about the Activity (Mus musculus [13]) of the same molecule?
Its Activity is “Non-toxic”.

What about the MIC [14] of the same molecule?
The MIC was 0.16 µM (≈ 0.0924 µg/mL).

What about the Activity (Mus musculus [15]) of the same molecule?
Its Activity is 0.33 mm.

What about the Activity [16] of the same molecule?
The Activity was 5.41.
